Results: article PMC2788160 (Nutrition Research and Practice, 2009)

Legend:
[1] = tested on: Caco-2 cell monolayer; experiment: Apical-to-basolateral uptake in Caco-2 differentiated monolayer; type: in vitro ADME, human; settings: for Conc. of aloe-emodin in basolateral side / Conc. of aloin in basolateral side: 1 hr, 37℃; for Absorption percent: Caco-2 cells over 1 hour
Summary of the method: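 Caco-2 (passages 26-48; high-glucose DMEM, 10% FBS, 1% nonessential amino acids) on Transwell inserts at 5×10^4 cells/cm2, 18-24 days; TEER >550 Ω·cm2. Apical compound at 5, 10, 50 µM final (DMSO, diluted in HBSS, pH 6.0); basolateral HBSS pH 7.4; 1 hr, 37℃. C18 HPLC with/without sulfatase H-5 (45 min, 37℃) gives parent and conjugates; % absorption = basolateral×100/apical concentration.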

[2] = tested on: everted gut sac (rat small intestine); experiment: Everted gut sac model uptake into serosal side; type: in vitro ADME; settings: 10 µM, 1 hr; Fig. 2
Summary of the method: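 Rats fasted overnight; small intestine flushed with 0.9% NaCl, everted in warm oxygenated TC 199 medium, filled, cut into ~2.5 cm sacs from upper/mid-jejunum (12-15 per experiment). Sacs incubated 1 hr, 37℃ in 6 ml oxygenated medium with 10 µM compound; serosal fluid collected, volume from sac weights. HPLC with/without sulfatase (difference = conjugates); uptake per mg tissue protein (modified Lowry, BSA standard).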

O=C1c2cccc(O)c2C(=O)c2c(O)cc(CO)cc21 [aloe-emodin]
Conc. of aloe-emodin in basolateral side ([1]; 5 μM apical treatment): 0.13 nmol/cm^2 culture area
Conc. of aloe-emodin in basolateral side ([1]; 10 μM apical treatment): 0.86 nmol/cm^2 culture area
Conc. of aloe-emodin in basolateral side ([1]; 50 μM apical treatment): 2.51 nmol/cm^2 culture area

CC(=O)Cc1cc(=O)c2c(C)cc(O)c([C@@H]3O[C@H](CO)[C@@H](O)[C@H](O)[C@H]3O)c2o1 [aloesin]
Absorption percent ([1]; 5 μM): 7.61%
Absorption percent ([1]; 10 μM): 13.64%
Absorption percent ([1]; 50 μM): 8.14%
% absorption in everted gut sac compared to Caco-2 monolayer [2]: more aloesin were shown to be absorbed in the gut sac compared to the Caco-2 monolayer

O=C1c2c(O)cccc2C([C@@H]2O[C@H](CO)[C@@H](O)[C@H](O)[C@H]2O)c2cc(CO)cc(O)c21 (stereo partly shown) [aloin]
Conc. of aloin in basolateral side ([1]; 5 μM apical treatment): 0.11 nmol/cm^2 culture area
Conc. of aloin in basolateral side ([1]; 10 μM apical treatment): 0.42 nmol/cm^2 culture area
Conc. of aloin in basolateral side ([1]; 50 μM apical treatment): 1.99 nmol/cm^2 culture area
